The text below walks through data of ChEMBL document CHEMBL3585325, “Discovery of (1R,2S)-2-{[(2,4-Dimethylpyrimidin-5-yl)oxy]methyl}-2-(3-fluorophenyl)-N-(5-fluoropyridin-2-yl)cyclopropanecarboxamide (E2006): A Potent and Efficacious Oral Orexin Receptor Antagonist” (J Med Chem, 2015).

Data set [1] is described as follows: Half life in C57BL/6NCrlCrlj mouse at 30 mg/kg, po by LC-MS/MS analysis. Format: ADME, organism-based. The settings on record: in vivo.
Data set [2] in a line: AUC (0 to infinity) in C57BL/6NCrlCrlj mouse at 10 mg/kg, po by LC-MS/MS analysis. The data set is classed as ADME, organism-based. Details: dose 10 mg/kg, route oral, time infinity. The settings on record: in vivo. Summed up:
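Male C57BL/6NCrlCrlj mice dosed orally at 10 mg/kg in 10% Cremophor EL, 5% DMSO in saline. Tail-vein blood was taken at set time points and spun to plasma. Quantified by LC-MS/MS (MRM, positive mode) with internal standard and a 1/x²-weighted calibration. Parameters came from noncompartmental analysis.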

Another data set deals with Mus musculus. Description: Sleep promoting activity in C57BL/6NCrlCrlj mouse assessed as increase in REM sleep at 30 mg/kg, po administered immediately prior to beginning of dark cycle measured during first 3 hrs after drug administration by electroencephalogram/electromyogram analysis (reference value: 0.6 min). The data set is classed as functional. In outline: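 Male C57BL/6NCrlCrlj mice implanted with EEG/EMG electrodes were dosed orally in 10% Cremophor EL, 5% DMSO in saline just before lights-off (ZT12) and recorded from ZT12 to ZT20. Group sizes were n=6 dosed and n=7 vehicle. Stages were scored by software with blinded visual confirmation; cumulative first-3-h times are mean with SEM. Dunnett's test was run after one-way ANOVA.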

Data set [3] is described as follows: Metabolic stability in human liver microsomes assessed as residual ratio at 0.1 uM after 15 mins by LC-MS analysis. The settings on record: read-out: Stability. Format: ADME. In outline:
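Compound at 0.1 μM in 0.1% DMSO incubated with human liver microsomes (0.2 mg/mL), with or without an NADPH-generating system, for 15 min at 37 °C. Reaction stopped with acetonitrile/methanol (7:3) containing propranolol internal standard. Parent compound was measured by LC-MS; residual ratio given with NADPH relative to without.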
(Microsomes from liver hold many membrane-bound enzymes, among them those of drug oxidation.)

The target of another data set is Cytochrome P450 2D6 (Homo sapiens, UniProt P10635). In words: Inhibition of CYP2D6 in human liver microsomes using bufuralol as susbtrate incubated for 30 mins prior to substrate addition for 10 mins by LC-MS/MS analysis. The data set is classed as ADME.

The structures appear in SMILES notation.

Sequence of Cytochrome P450 2D6 (P10635 whole entry): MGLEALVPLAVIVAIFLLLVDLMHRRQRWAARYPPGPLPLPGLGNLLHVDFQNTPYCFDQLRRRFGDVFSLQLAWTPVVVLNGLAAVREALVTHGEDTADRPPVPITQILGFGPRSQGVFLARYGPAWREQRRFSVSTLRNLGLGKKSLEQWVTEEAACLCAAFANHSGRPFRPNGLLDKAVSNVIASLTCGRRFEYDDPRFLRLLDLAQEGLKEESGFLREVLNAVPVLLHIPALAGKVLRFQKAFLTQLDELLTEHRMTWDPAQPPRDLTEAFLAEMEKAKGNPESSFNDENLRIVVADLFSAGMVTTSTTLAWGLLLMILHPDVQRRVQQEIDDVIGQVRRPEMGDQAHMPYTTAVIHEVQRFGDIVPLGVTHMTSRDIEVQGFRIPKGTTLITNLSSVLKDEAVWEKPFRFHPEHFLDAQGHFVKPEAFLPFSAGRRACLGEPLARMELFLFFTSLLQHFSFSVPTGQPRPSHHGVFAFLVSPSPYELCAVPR

Take `Cc1ncc(OC[C@@]2(c3cccc(F)c3)C[C@H]2C(=O)Nc2ccc(F)cn2)c(C)n1` [LEMBOREXANT]: the half-life (in general, how long it takes for the measured level to halve) in data set [1] was 1.94 h. Also, in data set [2], the area under the curve AUC(0-inf) (usually the area under the concentration-time curve extrapolated to infinity) was 1910 ng·h/mL. Also, in the data set on Mus musculus, the Time came to 9.3 min. In addition, the remaining at 0.25 h, 0.1 µM in data set [3] amounted to 90%. The IC50 (in general, the concentration at which inhibition is half-maximal) against Cytochrome P450 2D6 is over 20 µM.
